# MC4R barr agon: activates human MC4R beta-arrestin recruitment | P32245 | U2OS MC4R beta-arrestin complementation, luminescence; percent of melanotan II response, DMSO zero | activation, % at 8.9 µM | 0.98% of 360,000 active | AID 540308;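 active means activation above a per-plate cutoff, the mean activation of sample wells on that plate plus 3 SD, cut at about 8% in these data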
# Target sequence (P32245 whole entry, looked up): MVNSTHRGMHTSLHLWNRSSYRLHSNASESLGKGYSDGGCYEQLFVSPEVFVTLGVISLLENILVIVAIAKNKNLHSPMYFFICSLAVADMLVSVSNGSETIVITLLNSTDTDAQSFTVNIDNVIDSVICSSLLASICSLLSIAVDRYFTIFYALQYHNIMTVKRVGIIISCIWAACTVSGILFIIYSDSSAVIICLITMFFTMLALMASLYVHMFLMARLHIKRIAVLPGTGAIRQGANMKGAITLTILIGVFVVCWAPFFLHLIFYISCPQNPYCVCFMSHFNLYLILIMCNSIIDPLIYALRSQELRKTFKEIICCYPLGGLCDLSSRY
# TLR4-MyD88 BLA: blocks binding of human TLR4 to MyD88; AID 861; inhibition, % at 8.4 µM; HeLa CL3-4 TLR4/MyD88 BLA complementation, FRET ratio; 0.18% of 200,000 active; in the data active means inhibition above about 25%;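 further: 0% = vehicle and 100% = reference inhibitor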
# NOD2-RIPK2 inh: inhibitors of human NOD2-RIPK2 interaction; 0.38% of 360,000 active; CHO BLA complementation NOD2-RIPK2, CCF4 ratio; inhibition, % at 4.98 µM; AID 624267; O43353; in the data active means inhibition above about 21%;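 further: 0% = vehicle only and 100% = reference blocker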
# TLR9-MyD88 block: TLR9-MyD88 interaction inhibition | Q9NR96+Q99836 | CHO BLA complementation TLR9-MyD88, CCF4 FRET ratio | inhibition, % at 4.98 µM | 0.21% of 340,000 active | AID 504734;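 active means inhibition above the mean over all tested compounds plus 3 SD, cut at about 21% in these data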;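 further: 0% = DMSO only wells and 100% = clavulanate BLA inhibitor control wells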
# MC4R antag cAMP: antagonists of human melanocortin 4 receptor (MC4R); inhibition, % at 6.5 µM; 0.48% of 360,000 active; MC4R-expressing cells, MTII-stimulated cAMP, LANCE TR-FRET;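 active means inhibition above its plate's cutoff, the mean of tested wells on that plate plus 3 SD, cut at about 29% in these data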;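 further: 0% = Melanotan II alone and 100% = Melanotan II plus saturating MCL0020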
#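 System – human MC4R-expressing U2OS cells · Also added – Melanotan II · Dosing – one concentration, 6.5 µM nominal · Timing – 30-min compound, 1-h challenge, 1-h detection, room temperature · Measured by – Eu-cAMP/anti-cAMP TR-FRET, emission 671 nm · Replicates – singlicate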
# MC4R barr ag: human MC4R beta-arrestin agonism confirmation | activation, % at 8.9 µM | AID 602192 | 31% of 2,400 active | shares compounds with MC4R barr agon | U2OS MC4R beta-arrestin recruitment, luminescence; scaled DMSO 0%, Melanotan II 100%;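 active means mean activation across replicates above the hit cutoff set in the earlier primary screen, cut at about 8% in these data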
# MOR DOR agonist: OPRM1-OPRD1 heterodimer agonism counter-screen | shares compounds with MC4R barr agon | U2OS PathHunter beta-arrestin, beta-gal luminescence; percent of deltorphin B response, DMSO zero | activation, % at 9.2 µM | 5.8% of 2,400 active;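 active means mean activation across replicates exceeds the hit threshold derived in the earlier primary screen, cut at about 18% in these data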;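 further: 100% = deltorphin B at 0.9 µM final and 0% = DMSO alone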
# The depositor's hits bear a star; . = no result shown. A selection: hits, their analogues and other compounds. The true share with any hit is near 1.8%.
SMILES,MC4R barr agon,TLR4-MyD88 BLA,NOD2-RIPK2 inh,TLR9-MyD88 block,MC4R antag cAMP,MC4R barr ag,MOR DOR agonist
O=C1Nc2ccccc2/C1=C/C(=O)c1cccs1,-1,5,13,-3,-2,.,.
Cc1ccc(C)c(N2CCN(CCCNC(=O)Cn3cccc3C(=O)c3ccccc3C)CC2)c1,12*,14,4,-1,9,14*,15
COc1ccc(COc2ccsc2C(=O)Nc2ccc(Cl)c(Cl)c2)cc1,12*,6,6,-5,-6,25*,3
CC1CC(C)(C)CC2(C1)NC(=O)N(CC(=O)OCc1ccc(Br)cc1)C2=O (centres undefined),14*,.,4,-7,-1,-1,6
CN(C)C(=O)CCc1ccc2c3c([nH]c2c1)[C@]1(CCc2ccccc2)[C@@H](C(=O)N2CCCCC2)C[C@H](CC(=O)NCCCn2ccnc2)C(=O)N1CC3,0,.,-8,1,5,.,.
CC(C)CSc1nc2c(c(=O)[nH]c(=O)n2C)n1CC(O)COc1cccc2ccccc12 (centres undefined),14*,-10,3,-3,7,3,5
O=C(CN(C(=O)CNC(=O)c1cccs1)c1ccccc1F)NC1CCCCC1,1,.,-4,-9,22,.,.
Cc1ccc(C(=O)NCCc2nnc(SCC(=O)Nc3nc(-c4ccccc4)cs3)n2C)cc1,21*,-3,-6,-4,-4,8.9*,3
O=c1c2cccc(Cl)c2nc2n1Cc1ccccc1-2,-1,.,-4,-2,5,.,.
COc1cccc(-c2noc(-c3ccc4c(c3)OCO4)n2)c1,11*,4,-12,11,5,0,3
COc1ccc2c(c1)CCc1c(C(=O)Nc3ccc(OC)c(OC)c3)noc1-2,20*,-1,-4,8,1,2,8
O=C1/C(=C/c2ccccn2)SC(=S)N1N1CCOCC1,1,.,-2,-3,18,.,.
CCOC(=O)c1ccc(NC(=O)Nc2ccc(Cl)cn2)cc1,0,-6,-7,0,8,.,.
C/C(=N/NC(=O)c1cccs1)c1ccc(NC(=O)COc2ccc(Cl)cc2)cc1,12*,-9,-13,-1,1,13*,7
CCOC(=O)c1sc2nc(CSc3ccccc3Cl)[nH]c(=O)c2c1C,10*,4,-6,2,-6,3,2
Cc1ccc(NC(=O)[C@@H]2CCCN2S(=O)(=O)c2ccc(Cl)cc2)cc1,-1,.,1,-4,5,.,.
CC1CCC2(CC1)NC(=O)N(NC(=O)CCc1c[nH]c3ccccc13)C2=O (centres undefined),-2,.,-1,3,8,.,.
Cc1ccccc1OCC(=O)N/N=C/c1cc2ccccc2nc1Cl,3,6,-15,-8,1,.,.
Cc1cccc(NC(=O)CN(C)S(=O)(=O)c2ccc3c(c2)n(C)c(=O)c(=O)n3C)c1C,-2,.,8,1,5,.,.
COc1ccc(-c2ccc(-c3noc(-c4ccccc4OC)n3)c(OC)n2)cc1,10*,4,4,7,5,2,1
COc1ccc(-c2ccc(-c3noc(-c4cccs4)n3)c(OC)n2)cc1,17*,4,-5,0,-1,5,1
CNC(=O)c1sc(N2N=C3/C(=C\c4ccccc4)CCCC3C2c2ccccc2)nc1C (centres undefined),-3,.,-1,-8,15,.,.
O=C(O)/C=C/C(=O)Nc1ccc(C2(c3ccc(NC(=O)/C=C/C(=O)O)cc3)c3ccccc3-c3ccccc32)cc1,53*,.,11,8,-1,1,1
CC(C)(C)C(=O)Nc1ccc(Sc2ccc([N+](=O)[O-])cc2)cc1,4,-3,-8,-11,15,.,.
Cc1ccc(OCC(=O)NC(=S)Nc2cccc(NC(=O)c3ccc(Cl)cc3Cl)c2)cc1,22*,2,4,2,-4,7,3
SMILES,MC4R barr agon,TLR4-MyD88 BLA,NOD2-RIPK2 inh,TLR9-MyD88 block,MC4R antag cAMP,MC4R barr ag,MOR DOR agonist
c1ccc(Nc2nnc(-c3cccc4ccccc34)o2)cc1,17*,.,-6,.,7,7,8
COC(=O)C1=C(C)N(Cc2ccccc2)C(=NCC(C)C)N[C@H]1c1cccc(C(F)(F)F)c1,16*,.,7,-1,8,18*,23*
Cc1[nH]c2ccccc2c1CC#N,-1,.,8,4,5,.,.
Brc1ccccc1/C=N/Nc1ccc2ccccc2n1,-1,-9,-9,-11,-3,.,.
C=C(C)CNC(=S)NNC(=O)CCn1c2ccc(Cl)cc2c2cc(Cl)ccc21,11*,-4,-4,-14,-1,6,3
CCOC(=O)c1c(C)[nH]c(C)c1C(=O)CSc1nnc(-c2ccc(OC(F)F)cc2)o1,29*,-4,-14,8,2,6,9
COC(=O)c1c(NC(=O)c2cccc([N+](=O)[O-])c2)sc(C(N)=O)c1C,12*,8,10,5,-10,7,3
CC[C@@H](C)[C@H](CNC)NC[C@@H](Cc1cccc2ccccc12)NCCc1cccc(C(F)(F)F)c1,6,.,19,-7,11,.,.
CCOc1ccccc1NC(=O)c1ccc2[nH]c(C)c(C)c2c1,12*,.,-1,-2,11,1,8
COc1cccc(-c2nnc3sc(-c4ccccc4)nn23)c1,1,0,2,-6,4,.,.
O=C(COC(=O)Cc1c(Cl)cccc1Cl)NCC1CCCO1 (centres undefined),-1,-15,-4,-1,8,.,.
Cc1cnc(CNC(=O)c2csc([C@@H]3C[C@H](O)[C@@H](CO)O3)n2)cn1,-1,.,-5,.,-8,.,.
CCOCCn1c(=NC(=O)c2cc(Cl)sc2Cl)sc2cc(S(N)(=O)=O)ccc21,.,-9,.,.,.,.,.
CCc1ccc(NC(=O)CCn2c(=O)c3cccn3c3ccccc32)cc1,-3,.,2,-7,0,.,.
COc1cccc(CC2(CO)CCCN(Cc3[nH]c4ccc(C)cc4c3C)C2)c1 (centres undefined),11*,-8,-3,4,2,19*,14
Cc1ccc(-c2csc(NC(=O)CSc3ncn(-c4ccccc4)n3)n2)cc1,11*,-2,-3,3,-3,5,5
O=C(CNC(=S)NC(=O)c1ccc(Br)o1)c1ccccc1,11*,8,9,10,1,2,6
COc1cc(C(=O)Nc2nnc(Cc3ccccc3)s2)cc(OC)c1OC,-2,.,2,1,-2,.,.
CC(C)c1ccc(/C=C/C(=O)Nc2nc3ccc([N+](=O)[O-])cc3s2)cc1,22*,9,-4,-4,2,5,4
CCCc1cc(=O)oc2c(C)c3occ(C)c3cc12,18*,-16,-19,4,4,1,4
